The target of experiment [1] is T1, Nitric oxide synthase, inducible (Mus musculus, UniProt P29477).
T1 sequence (P29477 whole entry): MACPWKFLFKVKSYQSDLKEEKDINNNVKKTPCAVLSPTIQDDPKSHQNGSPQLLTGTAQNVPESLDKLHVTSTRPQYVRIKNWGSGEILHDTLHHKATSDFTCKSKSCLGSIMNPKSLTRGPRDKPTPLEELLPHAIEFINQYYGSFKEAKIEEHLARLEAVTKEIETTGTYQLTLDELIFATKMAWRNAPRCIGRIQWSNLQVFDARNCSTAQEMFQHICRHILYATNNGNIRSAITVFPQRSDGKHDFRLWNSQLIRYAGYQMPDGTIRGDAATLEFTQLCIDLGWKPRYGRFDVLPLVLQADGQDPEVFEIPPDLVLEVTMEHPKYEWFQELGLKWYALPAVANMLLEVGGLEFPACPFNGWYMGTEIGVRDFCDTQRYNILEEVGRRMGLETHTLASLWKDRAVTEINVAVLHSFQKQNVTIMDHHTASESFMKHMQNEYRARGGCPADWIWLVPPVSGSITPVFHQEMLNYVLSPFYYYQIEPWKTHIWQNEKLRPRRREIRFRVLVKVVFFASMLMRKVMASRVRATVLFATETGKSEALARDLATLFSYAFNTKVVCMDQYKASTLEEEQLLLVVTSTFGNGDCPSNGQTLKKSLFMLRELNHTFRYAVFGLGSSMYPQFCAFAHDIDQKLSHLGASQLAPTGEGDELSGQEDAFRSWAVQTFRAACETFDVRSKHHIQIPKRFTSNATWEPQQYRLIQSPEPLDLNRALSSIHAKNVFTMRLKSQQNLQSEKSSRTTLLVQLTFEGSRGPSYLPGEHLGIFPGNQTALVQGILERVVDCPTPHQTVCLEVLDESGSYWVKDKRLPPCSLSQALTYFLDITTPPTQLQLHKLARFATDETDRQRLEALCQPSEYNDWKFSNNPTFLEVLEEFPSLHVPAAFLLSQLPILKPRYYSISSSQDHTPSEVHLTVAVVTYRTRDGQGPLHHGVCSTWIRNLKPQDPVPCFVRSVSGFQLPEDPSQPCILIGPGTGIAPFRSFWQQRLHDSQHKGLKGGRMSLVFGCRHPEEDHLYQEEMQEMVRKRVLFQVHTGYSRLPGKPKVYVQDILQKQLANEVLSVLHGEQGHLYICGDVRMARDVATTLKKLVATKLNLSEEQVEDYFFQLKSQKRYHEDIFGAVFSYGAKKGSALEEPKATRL
Nature of the experiment: Inhibition of inducible nitric oxide synthetase in LPS-stimulated mouse ANA1 macrophages. In short, it runs like this:
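ANA-1 macrophages grown in DMEM with 10% heat-inactivated FBS and 2 mM L-glutamine, 37 °C, 5% CO₂, 10⁵ cells/mL prepared the day before. Cells stimulated with LPS for 24 h, collected, then given assay buffer, L-arginine substrate and DAF-FM DA tracer. Reaction started with 0.1 mM NADPH, 37 °C 30 min, washed, fluorescence read. Triplicate, mean of three.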

Experiment [2] addresses T2, Proto-oncogene tyrosine-protein kinase Src (Homo sapiens, UniProt P12931). Kind of experiment: Inhibition of human recombinant cSrc by ELISA. On the technique in general: ELISA stands for enzyme-linked immunosorbent assay.
For experiment [3], the target named is T2, Proto-oncogene tyrosine-protein kinase Src. Nature of the experiment: Inhibition of human recombinant cSrc by fluorescence polarization assay. Background: Polarisation of emitted light reports the rotation of a fluorescent probe.
A further experiment deals with HT-29. Kind of experiment: Antiproliferative activity against human HT29 cells after 48 hrs by sulforhodamine B assay. It counts as functional, cell-based. Conditions: HT-29, 48 h; for CC50: read-out: LC50 (the source's name). In short, it runs like this: (§1)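 SRB assay: cells plated in 96-well plates, mostly at 20,000 cells/well, pre-incubated 24 h without drug. Compounds added in 10-fold dilutions from highest soluble concentration, 48 h further incubation. Cells fixed in situ, washed, dried, SRB stained; proliferation inhibition from change in total optical density after 48 h treatment.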
(In general: In SRB staining, fixed cells bind dye roughly in proportion to their protein.)

The next experiment concerns HepG2. Kind of experiment: Antiproliferative activity against human HepG2 cells after 48 hrs by sulforhodamine B assay. It counts as functional, cell-based. Conditions: HepG2, 48 h; for CC50: read-out: LC50 (the source's name). In short, it runs like this:
as §1

Results on 16 compounds are retold here after ChEMBL document CHEMBL1150398, “Design and synthesis of 7-alkoxy-4-heteroarylamino-3-quinolinecarbonitriles as dual inhibitors of c-Src kinase and nitric oxide synthase” (Bioorg Med Chem, 2008).

Usually IC50 stands for the point on the concentration scale where inhibition reaches its midpoint. By GI50 is commonly meant the concentration giving 50% growth inhibition. High values mean lower sensitivity of the cells, low ones greater sensitivity of the cells. What is called TGI is the concentration at which net growth stops.

T2 sequence (P12931 2-536 limits assumed): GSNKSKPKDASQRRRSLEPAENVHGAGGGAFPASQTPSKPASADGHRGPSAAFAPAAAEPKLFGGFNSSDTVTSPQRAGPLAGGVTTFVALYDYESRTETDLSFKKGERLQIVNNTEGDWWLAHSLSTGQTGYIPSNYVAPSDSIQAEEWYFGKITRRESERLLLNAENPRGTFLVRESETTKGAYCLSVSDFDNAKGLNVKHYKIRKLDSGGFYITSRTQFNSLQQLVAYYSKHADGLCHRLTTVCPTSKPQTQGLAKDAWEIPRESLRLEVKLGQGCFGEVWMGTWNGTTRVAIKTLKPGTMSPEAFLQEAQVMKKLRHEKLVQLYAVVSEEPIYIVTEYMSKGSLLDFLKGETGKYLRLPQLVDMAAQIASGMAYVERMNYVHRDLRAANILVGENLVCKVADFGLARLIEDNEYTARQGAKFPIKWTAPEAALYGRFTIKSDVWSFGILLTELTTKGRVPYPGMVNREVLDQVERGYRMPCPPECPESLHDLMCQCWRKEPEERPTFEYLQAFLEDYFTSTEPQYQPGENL

Take `Cc1ccc2nc(Nc3c(C#N)cnc4cc(OCCCN5CCN(C)CC5)c(C)cc34)sc2c1`: the IC50 in experiment [1] is 12.7 µM.

The compound `Cc1cc2c(Nc3nc4ccccc4s3)c(C#N)cnc2cc1OCCCN1CCOCC1` gave an IC50 in experiment [1] of 139 µM.

On to `Cc1cc2c(Nc3nc4ccccc4s3)c(C#N)cnc2cc1OCCCN1CCCCC1`, for which the IC50 in experiment [1] worked out at 412 µM.

Take `COc1cc2c(Nc3nc4ccc(OC(F)(F)F)cc4s3)c(C#N)cnc2cc1OCCCN1CCN(C)CC1`: the IC50 in experiment [1] worked out at 65.6 µM.

Turning to `COc1cc2c(Nc3nc4ccccc4s3)c(C#N)cnc2cc1OCCN1CCOCC1`, the IC50 was over 1000 nM in experiment [2] and 26.7 µM in experiment [1].

`COc1cc2c(Nc3nc4ccccc4s3)c(C#N)cnc2cc1OCCCN1CCN(C)CC1`: it took 98 µM to reach half-maximal inhibition in experiment [1] (IC50).

Consider `COc1cc2c(Nc3nc4ccccc4s3)c(C#N)cnc2cc1OCCN1CCN(C)CC1`, for which, in experiment [1], inhibition was half-maximal at 2.18 µM (IC50).

With `COc1cc2c(Nc3nc4ccccc4s3)c(C#N)cnc2cc1OCCN1CCCCC1`, half-maximal inhibition in experiment [1] (IC50) required 44.8 µM.

With `Cc1cc2c(Nc3nc4ccc(OC(F)(F)F)cc4s3)c(C#N)cnc2cc1OCCCN1CCN(C)CC1`, the IC50 in experiment [1] came out at 16.3 µM.

`Cc1cc2c(Nc3ccccn3)c(C#N)cnc2cc1OCCCN1CCN(C)CC1`: in experiment [1], inhibition was half-maximal at 18.6 µM (IC50).

Consider `Cc1cc2c(Nc3nc4ccccc4[nH]3)c(C#N)cnc2cc1OCCCN1CCN(C)CC1`, for which the IC50 in experiment [3] was over 1000 nM; in experiment [1] it was 15.5 µM.

In experiment [1], `COc1cc2c(Nc3nc4ccccc4[nH]3)c(C#N)cnc2cc1OCCCN1CCN(C)CC1` returned an IC50 of 18.1 µM.

For `Cc1ccc2nc(Nc3c(C#N)cnc4cc(OCCCN5CCCCC5)c(C)cc34)sc2c1`, in the experiment on HT-29, the GI50 is 5.59 µM, the IC50 stood at 6.58 µM, the TGI is over 10 µM and the CC50 was over 10 µM. Besides, in the experiment with HepG2, the GI50 is 4850 nM, half-maximal inhibition (IC50) was put at 7.61 µM, net growth stopped (TGI) at 9.25 µM and the CC50 is over 10 µM. This compound also returned an IC50 in experiment [1] of 313 µM.

With `Nc1nccs1` [AMINOTHIAZOLE], it took 18 µM to reach half-maximal inhibition in experiment [1] (IC50).

Regarding `COc1cc(Nc2c(C#N)cnc3cc(OCCCN4CCN(C)CC4)c(OC)cc23)c(Cl)cc1Cl` [BOSUTINIB], in the experiment on HT-29, the GI50 worked out at 1.17 µM, half-maximal inhibition (IC50) was put at 3.87 µM, total growth inhibition (TGI) required 6.5 µM and the CC50 is over 10 µM. Further, in the experiment with HepG2, the GI50 amounted to 1150 nM, 3.91 µM corresponded to half-maximal inhibition (IC50), total growth inhibition (TGI) required 7.66 µM and the CC50 was over 10 µM.

In experiment [1], `N=C(N)NOCC[C@H](N)C(=O)O` [CANAVANINE] registered an IC50 of 60 µM.
